The record followed here is ChEMBL document CHEMBL1177725, “6-(3,4-dichlorophenyl)-1-[(methyloxy)methyl]-3-azabicyclo[4.1.0]heptane: a new potent and selective triple reuptake inhibitor” (J Med Chem, 2010).

Broadly, the IC50 is the midpoint of a concentration-inhibition curve. A higher IC50 goes with weaker potency. Broadly, the Ki is a dissociation constant, usually derived from enzyme kinetics or from competition with a known ligand.

Data set [1] addresses Cytochrome P450 3A4 (Homo sapiens, UniProt P08684). Put plainly: Inhibition of human CYP3A4 after 10 mins. The format is ADME. The procedure, abridged:
(§1)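 Recombinant human CYP bactosomes (0.1 mg/mL) were pre-incubated 10 min at 37 °C in 50 mM phosphate pH 7.4 with compound (0.1–10 μM) and a fluorogenic substrate. Substrates: ethoxyresorufin 0.5 μM (1A2), FCA 50 μM (2C9), BMC 10 μM (2C19), MMC 10 μM (2D6), DEF 1 μM or 7-BQ 25 μM (3A4). Adding an NADPH-regenerating system started the reaction, and metabolite fluorescence was read over 10 min. The IC50 came from rate as percent of control; miconazole served as positive control, with triplicates.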

For data set [2], the target named is Cytochrome P450 2D6 (Homo sapiens, UniProt P10635). Put plainly: Inhibition of human CYP2D6 after 10 mins. The format is ADME. The procedure, abridged: as §1
Data set [3] addresses Cytochrome P450 2C19 (Homo sapiens, UniProt P33261). Nature of the data set: Inhibition of human CYP2C19 after 10 mins. The format is ADME. The method in brief:
as §1

Data set [4] has as its target Cytochrome P450 2C9 (Homo sapiens, UniProt P11712). Put plainly: Inhibition of human CYP2C9 after 10 mins. The format is ADME. The method in brief: as §1
Data set [5] addresses T1, Cytochrome P450 1A2 (Homo sapiens, UniProt P05177).
T1 sequence (P05177 whole entry): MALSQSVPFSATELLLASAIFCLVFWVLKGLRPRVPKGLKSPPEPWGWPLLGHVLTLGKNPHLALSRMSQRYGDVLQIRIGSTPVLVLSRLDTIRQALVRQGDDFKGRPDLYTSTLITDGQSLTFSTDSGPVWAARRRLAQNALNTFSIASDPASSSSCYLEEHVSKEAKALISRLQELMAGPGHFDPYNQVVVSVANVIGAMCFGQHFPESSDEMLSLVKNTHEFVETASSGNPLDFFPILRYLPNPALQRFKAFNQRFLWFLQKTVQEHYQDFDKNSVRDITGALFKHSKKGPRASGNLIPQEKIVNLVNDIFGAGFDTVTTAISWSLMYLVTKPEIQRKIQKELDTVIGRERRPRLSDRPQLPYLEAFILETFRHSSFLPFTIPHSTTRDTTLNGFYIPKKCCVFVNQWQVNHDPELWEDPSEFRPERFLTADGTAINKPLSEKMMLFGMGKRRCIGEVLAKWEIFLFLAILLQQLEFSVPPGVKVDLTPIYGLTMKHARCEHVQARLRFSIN
Nature of the data set: Inhibition of human CYP1A2 after 10 mins. It is filed as ADME. The procedure, abridged: as §1

Data set [6] addresses Sodium-dependent dopamine transporter (Homo sapiens, UniProt Q01959). Nature of the data set: Displacement of [N-methyl-3H]WIN-35428 from human recombinant DAT expressed in pig LLCPK cells after 2 hrs by liquid scintillation counting. The format is cell-based.
The target of data set [7] is Sodium-dependent noradrenaline transporter (Homo sapiens, UniProt P23975). Put plainly: Displacement of [N-methyl-3H]nisoxetine from human recombinant NET expressed in pig LLCPK cells after 2 hrs by liquid scintillation counting. It is filed as cell-based.
Data set [8] concerns the target Sodium-dependent serotonin transporter (Homo sapiens, UniProt P31645). Put plainly: Displacement of [N-methyl-3H]citalopram from human recombinant SERT expressed in pig LLCPK cells after 2 hrs by liquid scintillation counting. The format is cell-based.
The subject of data set [9] is Liver microsomes. Put plainly: Intrinsic clearance in rat liver microsomes assessed per gram of protein at 0.5 uM after 30 mins. It is filed as ADME, Microsome. The following applies: 0.5 h. The method in brief:
(§2)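 Compound at 0.5 μM with liver microsomes (0.5 mg protein/mL) in 50 mM phosphate pH 7.4 at 37 °C, started with NADPH. Samples at 0, 3, 6, 9, 15 and 30 min were quenched in acetonitrile and analysed by HPLC-MS/MS. Cli came from the first-order elimination constant, scaled assuming 52.5 mg microsomal protein/g.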
Background: Liver microsomes are vesicles of endoplasmic reticulum, rich in cytochrome P450 enzymes.

In data set [10] the test system is Liver microsomes. Nature of the data set: Intrinsic clearance in human liver microsomes assessed per gram of protein at 0.5 uM after 30 mins. It is filed as ADME, Microsome. To be noted: 0.5 h. The procedure, abridged:
as §2

In data set [11] the test system is Mus musculus. Nature of the data set: Potentiation of 5-hydroxytryptophan-induced stereotypic behavior in mouse at 10 mg/kg, po administered 2 hrs before 5-hydroxytryptophan challenge measured for 30 mins. It is filed as functional, organism-based. Further details: dose 10 mg/kg. The procedure, abridged:
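Mice were dosed orally at 3, 10 or 30 mg/kg 120 min before an ip injection of 5-HTP (100 mg/kg). Each mouse was then placed alone in a perspex box, and 5-HTP-induced stereotyped behaviour was assessed.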

Calls of active or inactive are those of the source. No cut-off for these calls is given here.

Sequence of Cytochrome P450 3A4 (P08684 whole entry): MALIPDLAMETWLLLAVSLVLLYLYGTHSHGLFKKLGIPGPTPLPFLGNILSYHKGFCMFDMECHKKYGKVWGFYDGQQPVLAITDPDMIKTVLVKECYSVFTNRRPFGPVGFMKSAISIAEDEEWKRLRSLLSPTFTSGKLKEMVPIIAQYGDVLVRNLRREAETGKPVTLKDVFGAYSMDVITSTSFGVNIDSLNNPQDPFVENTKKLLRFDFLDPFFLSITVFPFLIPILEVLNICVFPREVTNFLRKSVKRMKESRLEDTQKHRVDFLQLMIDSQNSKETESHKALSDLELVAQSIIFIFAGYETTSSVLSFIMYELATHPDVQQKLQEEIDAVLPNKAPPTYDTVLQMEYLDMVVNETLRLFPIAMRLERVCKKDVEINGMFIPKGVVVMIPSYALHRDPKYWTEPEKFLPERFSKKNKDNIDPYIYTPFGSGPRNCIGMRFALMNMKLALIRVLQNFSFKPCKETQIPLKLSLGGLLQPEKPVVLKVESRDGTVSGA
Sequence of Sodium-dependent noradrenaline transporter (P23975 whole entry): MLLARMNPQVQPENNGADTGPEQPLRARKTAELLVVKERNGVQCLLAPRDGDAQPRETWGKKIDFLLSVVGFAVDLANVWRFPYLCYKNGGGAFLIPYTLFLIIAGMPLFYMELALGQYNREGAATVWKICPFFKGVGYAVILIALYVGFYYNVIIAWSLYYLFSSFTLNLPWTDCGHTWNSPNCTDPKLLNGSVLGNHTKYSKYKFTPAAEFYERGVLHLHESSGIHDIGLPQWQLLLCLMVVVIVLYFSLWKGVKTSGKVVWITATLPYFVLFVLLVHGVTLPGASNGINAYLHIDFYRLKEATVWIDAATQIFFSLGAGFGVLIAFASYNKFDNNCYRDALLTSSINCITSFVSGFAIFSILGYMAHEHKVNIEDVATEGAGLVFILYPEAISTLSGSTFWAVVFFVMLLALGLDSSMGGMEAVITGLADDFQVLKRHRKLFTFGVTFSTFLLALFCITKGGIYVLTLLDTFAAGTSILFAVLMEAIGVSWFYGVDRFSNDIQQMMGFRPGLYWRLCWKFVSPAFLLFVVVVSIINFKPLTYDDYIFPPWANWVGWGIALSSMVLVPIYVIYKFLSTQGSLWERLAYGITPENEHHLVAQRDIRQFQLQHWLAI
Sequence of Cytochrome P450 2C19 (P33261 whole entry): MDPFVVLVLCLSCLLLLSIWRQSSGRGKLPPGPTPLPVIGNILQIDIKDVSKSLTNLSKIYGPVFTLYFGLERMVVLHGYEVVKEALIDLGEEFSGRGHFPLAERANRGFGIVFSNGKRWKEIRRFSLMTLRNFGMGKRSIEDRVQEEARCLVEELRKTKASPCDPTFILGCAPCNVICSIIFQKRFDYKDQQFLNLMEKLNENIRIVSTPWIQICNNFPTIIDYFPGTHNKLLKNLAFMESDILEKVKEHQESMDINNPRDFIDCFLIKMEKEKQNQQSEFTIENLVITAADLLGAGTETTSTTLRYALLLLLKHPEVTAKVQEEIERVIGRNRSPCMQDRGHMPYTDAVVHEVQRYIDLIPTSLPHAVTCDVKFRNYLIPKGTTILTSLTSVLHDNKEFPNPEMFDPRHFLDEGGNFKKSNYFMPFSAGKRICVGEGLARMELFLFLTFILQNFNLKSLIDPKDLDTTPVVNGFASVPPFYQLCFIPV
Sequence of Sodium-dependent dopamine transporter (Q01959 whole entry): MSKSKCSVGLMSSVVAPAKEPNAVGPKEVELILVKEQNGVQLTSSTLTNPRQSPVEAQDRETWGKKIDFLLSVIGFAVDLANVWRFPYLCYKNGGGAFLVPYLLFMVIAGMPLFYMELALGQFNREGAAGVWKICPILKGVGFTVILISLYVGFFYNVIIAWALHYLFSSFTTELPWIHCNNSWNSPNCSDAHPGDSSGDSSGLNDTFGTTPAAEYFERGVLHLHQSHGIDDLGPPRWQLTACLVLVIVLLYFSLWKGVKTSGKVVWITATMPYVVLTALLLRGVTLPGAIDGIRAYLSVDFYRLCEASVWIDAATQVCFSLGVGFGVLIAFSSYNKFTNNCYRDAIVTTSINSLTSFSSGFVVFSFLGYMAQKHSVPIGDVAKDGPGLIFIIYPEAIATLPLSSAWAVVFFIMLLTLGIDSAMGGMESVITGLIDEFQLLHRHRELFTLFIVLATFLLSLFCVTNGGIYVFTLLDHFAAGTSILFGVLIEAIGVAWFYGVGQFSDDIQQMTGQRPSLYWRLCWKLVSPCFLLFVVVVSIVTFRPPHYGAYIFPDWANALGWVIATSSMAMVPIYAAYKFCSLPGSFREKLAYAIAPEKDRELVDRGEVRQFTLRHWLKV
Sequence of Cytochrome P450 2C9 (P11712 whole entry): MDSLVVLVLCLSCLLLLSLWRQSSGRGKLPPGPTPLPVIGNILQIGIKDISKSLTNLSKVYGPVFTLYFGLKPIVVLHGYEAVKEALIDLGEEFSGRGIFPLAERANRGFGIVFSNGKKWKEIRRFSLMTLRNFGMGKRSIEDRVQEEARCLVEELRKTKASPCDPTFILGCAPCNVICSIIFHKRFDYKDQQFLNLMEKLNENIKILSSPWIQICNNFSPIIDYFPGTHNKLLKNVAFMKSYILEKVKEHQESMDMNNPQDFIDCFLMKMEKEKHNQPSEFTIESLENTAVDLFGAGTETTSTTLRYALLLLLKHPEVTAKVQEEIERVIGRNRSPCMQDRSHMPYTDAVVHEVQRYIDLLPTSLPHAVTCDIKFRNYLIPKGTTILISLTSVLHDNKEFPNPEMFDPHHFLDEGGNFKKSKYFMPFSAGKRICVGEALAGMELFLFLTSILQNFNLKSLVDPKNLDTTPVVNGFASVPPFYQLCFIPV
Sequence of Cytochrome P450 2D6 (P10635 whole entry): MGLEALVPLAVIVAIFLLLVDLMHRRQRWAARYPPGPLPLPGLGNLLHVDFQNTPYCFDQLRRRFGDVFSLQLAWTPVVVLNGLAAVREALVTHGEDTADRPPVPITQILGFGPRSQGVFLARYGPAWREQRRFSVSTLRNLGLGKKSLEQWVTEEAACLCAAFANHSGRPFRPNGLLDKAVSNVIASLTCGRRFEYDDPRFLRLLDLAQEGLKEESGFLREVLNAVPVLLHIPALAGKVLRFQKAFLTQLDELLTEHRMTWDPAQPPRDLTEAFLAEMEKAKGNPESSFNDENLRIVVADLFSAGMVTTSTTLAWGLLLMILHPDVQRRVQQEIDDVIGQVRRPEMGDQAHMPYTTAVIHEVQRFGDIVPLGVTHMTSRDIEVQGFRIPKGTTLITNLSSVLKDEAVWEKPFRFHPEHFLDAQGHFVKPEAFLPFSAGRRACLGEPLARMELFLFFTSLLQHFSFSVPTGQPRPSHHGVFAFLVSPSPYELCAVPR
Sequence of Sodium-dependent serotonin transporter (P31645 whole entry): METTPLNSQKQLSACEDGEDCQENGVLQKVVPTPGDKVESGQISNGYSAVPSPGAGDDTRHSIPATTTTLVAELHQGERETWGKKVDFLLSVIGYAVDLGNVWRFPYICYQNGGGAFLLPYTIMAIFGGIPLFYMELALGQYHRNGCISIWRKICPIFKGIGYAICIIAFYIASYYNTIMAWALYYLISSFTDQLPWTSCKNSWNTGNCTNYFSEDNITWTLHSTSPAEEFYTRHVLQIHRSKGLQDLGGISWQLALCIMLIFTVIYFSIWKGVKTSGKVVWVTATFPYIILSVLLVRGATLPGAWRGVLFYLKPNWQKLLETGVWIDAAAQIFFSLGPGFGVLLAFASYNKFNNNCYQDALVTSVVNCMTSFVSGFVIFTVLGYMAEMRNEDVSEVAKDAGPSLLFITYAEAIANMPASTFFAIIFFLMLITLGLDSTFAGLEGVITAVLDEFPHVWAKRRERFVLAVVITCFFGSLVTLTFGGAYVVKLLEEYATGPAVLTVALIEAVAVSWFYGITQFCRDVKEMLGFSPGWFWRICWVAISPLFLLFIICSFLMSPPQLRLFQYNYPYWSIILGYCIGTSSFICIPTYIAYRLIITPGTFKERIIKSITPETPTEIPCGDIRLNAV

Turning to `COC[C@@]12CNCC[C@]1(c1ccc(Cl)c(Cl)c1)C2` (racemic) [GSK1360707], the IC50 in data set [1] stood at 10000 nM; in [2], 3000 nM; in data set [3], 10000 nM; in [4], 10000 nM; in data set [5] it was 10000 nM. Moreover, the results for the Ki in [6], in [7] and in data set [8] were 25.1 nM, 12.6 nM and 1.58 nM, respectively.
Regarding `C=CCC(OC)[C@]12CNCC[C@]1(c1ccc(Cl)c(Cl)c1)C2` (mixture of isomers; form 1) [6-(3,4-DICHLOROPHENYL)-1-[1-(METHYLOXY)-3-BUTEN-1-YL]-3-AZABICYCLO[4.1.0]HEPTANE (DIASTEREOMERIC MIX)], the IC50 in data set [1], in data set [2], in data set [3], in data set [4] and in data set [5] was 3000 nM each time. Further, the inhibitory constant (Ki) was 1.26 nM in data set [6], 1 nM in [7] and 0.126 nM in [8].
For `COC[C@@]12CNCC[C@]1(c1ccc3ccccc3c1)C2` (single isomer, unassigned; 28) [1-(METHOXYMETHYL)-6-(NAPHTHALEN-2-YL)-3-AZABICYCLO[4.1.0]HEPTANE (ENANTIOMERIC MIX)], the results for the CL in data set [9] and in data set [10] were 17 mL/min/g and 1.2 mL/min/g, respectively. For the same compound, the IC50 in data set [1], in data set [2], in [3], in data set [4] and in data set [5] was 8000 nM in each case. Moreover, the Ki was 12.6 nM in [6], 10 nM in data set [7] and 0.126 nM in data set [8].
With `CN(C)CCCC1(c2ccc(F)cc2)OCc2cc(C#N)ccc21` (centres undefined), the outcome in data set [11] was Active.
As for `COC[C@@]12CNCC[C@]1(c1ccc(Cl)c(Cl)c1)C2` (relative stereo; 18) [GSK1360707], the CL in [9] was 1.8 mL/min/g; in data set [10], 1.4 mL/min/g. In addition, the IC50 was 10000 nM in [1]; 3000 nM in data set [2]; 10000 nM in [3]; 10000 nM in data set [4]; 10000 nM in [5]. Besides, the inhibition constant (Ki) in data set [6] was 100 nM; in [7], 126 nM; in [8], 20 nM.
Consider `COC[C@@]12CN(C(C)C)CC[C@]1(c1ccc(Cl)c(Cl)c1)C2`, for which the results for the Ki in data set [6], in data set [7] and in data set [8] were 1260 nM, 5010 nM and 631 nM, respectively.
In the case of `COC[C@@]12CN[C@@H](C)C[C@]1(c1ccc(Cl)c(Cl)c1)C2` (racemic), the Ki was 39.8 nM in [6], 50.1 nM in data set [7] and 7.94 nM in data set [8].
In the case of `CCOC[C@@]12CNCC[C@]1(c1ccc(Cl)c(Cl)c1)C2` (relative stereo; 30) [6-(3,4-DICHLOROPHENYL)-1-[(ETHYLOXY)METHYL]-3-AZABICYCLO[4.1.0]-HEPTANE (ENANTIOMERIC MIX)], the inhibition constant (Ki) in data set [6] was 63.1 nM; in data set [7], 100 nM; in data set [8], 10 nM.
Turning to `Clc1ccc([C@]23CCN4CC[C@]2(C4)C3)cc1Cl` (single isomer, unassigned; 49) [3-(3,4-DICHLORO-PHENYL)-6-AZA-TRICYCLO[4.2.1.0*1,3*]NONANE (STRUCTURAL MIX)], the Ki is 79.4 nM in data set [6], 63.1 nM in data set [7] and 1.58 nM in data set [8].
As for `COC[C@@]12CNC[C@H](F)[C@]1(c1ccc(Cl)c(Cl)c1)C2` (racemic), the inhibition constant Ki in [6] was 100 nM; in [7] it was 100 nM; in [8] it was 5.01 nM.
Consider `COC[C@@]12CCNC[C@]1(c1ccc(Cl)c(Cl)c1)C2` (relative stereo) [RAC-1-(3,4-DICHLOROPHENYL)-6-(METHOXYMETHYL)-2-AZABICYCLO[4.1.0]HEPTANE (ENANTIOMERS)], for which the Ki in [6] is 63.1 nM; in [7], 100 nM; in data set [8], 12.6 nM.
The like results for `OC[C@@]12CNCC[C@]1(c1ccc(Cl)c(Cl)c1)C2` (relative stereo; 14) [RAC-1-(3,4-DICHLOROPHENYL)-3-AZABICYCLO[4.1.0]HEPTAN-6-YL)METHANOL (STRUCTURAL MIX)] were, in that order, 100 nM, 398 nM and 39.8 nM.
For `C=CCC(OC)[C@]12CNCC[C@]1(c1ccc(Cl)c(Cl)c1)C2` (mixture of isomers; form 2) [6-(3,4-DICHLOROPHENYL)-1-[1-(METHYLOXY)-3-BUTEN-1-YL]-3-AZABICYCLO[4.1.0]HEPTANE (DIASTEREOMERIC MIX)], the Ki in data set [6] is 1.58 nM; in data set [7], 3.98 nM; in data set [8], 1.26 nM.
As for `COC[C@@]12CNCC[C@]1(c1ccc3ccccc3c1)C2` (racemic) [1-(METHOXYMETHYL)-6-(NAPHTHALEN-2-YL)-3-AZABICYCLO[4.1.0]HEPTANE (ENANTIOMERIC MIX)], the inhibition constant Ki in data set [6] is 31.6 nM; in [7], 12.6 nM; in data set [8], 0.316 nM.
Turning to `COC[C@@]12CCNC[C@]1(c1ccc(Cl)c(Cl)c1)C2` (racemic) [RAC-1-(3,4-DICHLOROPHENYL)-6-(METHOXYMETHYL)-2-AZABICYCLO[4.1.0]HEPTANE (ENANTIOMERS)], the CL in data set [9] stood at 1.8 mL/min/g; in data set [10], 1.4 mL/min/g. In addition, the figures for the Ki in data set [6], in data set [7] and in data set [8] were 126 nM, 200 nM and 31.6 nM, respectively.
Turning to `Clc1ccc([C@@]23CCNC[C@@H]2C3)cc1Cl` (relative stereo) [RAC-1-(3,4-DICHLO ROPHENYL)-3-AZABICYCLO[4.1.0]HEPTANE (ENANTIOMERS)], the figures for the Ki in data set [6], in data set [7] and in [8] were 50.1 nM, 251 nM and 39.8 nM, respectively.
The like results for `COC[C@@]12CNC[C@@H](F)[C@]1(c1ccc(Cl)c(Cl)c1)C2` (racemic) were, in that order, 100 nM, 50.1 nM and 3.98 nM.
The like results for `Clc1ccc([C@@]23CCNC[C@@H]2C3)cc1Cl` (single isomer, unassigned) [RAC-1-(3,4-DICHLO ROPHENYL)-3-AZABICYCLO[4.1.0]HEPTANE (ENANTIOMERS)] were, in that order, 25.1 nM, 100 nM and 12.6 nM.
On to `Clc1ccc([C@@]23CCNC[C@@H]2C3)cc1Cl` (racemic) [RAC-1-(3,4-DICHLO ROPHENYL)-3-AZABICYCLO[4.1.0]HEPTANE (ENANTIOMERS)], for which the Ki was 50.1 nM in data set [6], 251 nM in data set [7] and 25.1 nM in data set [8].
The like results for `COC[C@@]12CNCC[C@]1(c1ccc(Cl)c(C(F)(F)F)c1)C2` (racemic) were, in that order, 3160 nM, 200 nM and 15.8 nM.
